# Bioassay records: PubChem, Broad Institute
# T cruzi repl: blocks replication of Trypanosoma cruzi | 300,000 compounds, 1.4% hits | inhibition, % (test concentration not listed) | T. cruzi beta-gal in NIH3T3, luminescence, 90 h | AID 1885;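 active = mean inhibition across valid replicates above about 55%, limit read from the data; inconclusive = mean below that limit but half or more replicates reach it; inactive = mean below it, under half of replicates reach it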;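 note: signal also drops with host cell toxicity which is not excluded here; 0% = plate median of DMSO wells and 100% = zero luminescence signal; higher percent means less beta-gal luminescence so fewer parasites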
#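 System: NIH/3T3 fibroblasts plus reporter T. cruzi. Medium: DMEM plus 2% FBS. Probe or stimulus: 5000 reporter trypomastigotes per well. Compound: single 50 nL compound addition per well in DMSO. Incubation: co-culture of at least 90 h after 3 h attachment. Detection: GalScreen β-gal luminescence, detergent lysis, 60 min. Evaluation: parasite load inhibition, %.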
# PolyA inh: inhibitors of polyadenylation in S. cerevisiae | S. cerevisiae SKY197-pL101 polyadenylation reporter, beta-gal luminescence; efflux-impaired pdr1/pdr3 knockout yeast; score 100 = 6 SD above DMSO | activity score, % at 12 µM | 300,000 compounds, 0.02% hits | AID 1875;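 active = lowest replicate activity score at least 50, where 100 means six control SD above control mean; inconclusive = lowest score under 50 but half or more replicates reach 50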;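 note: yeast exposed to compound for 9 h at 30 °C; higher score means more reporter readthrough which indicates perturbed polyadenylation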
# HIF act: HIF pathway transcriptional activation | activation, % at 7.5 µM (by protocol) | 300,000 compounds, 0.32% hits | U2OS HRE-luciferase reporter, luminescence; normalized: DMSO 0%, desferrioxamine 100%;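 active = mean activation of at least 10% of the iron chelator positive control signal, with at least half of replicates also reaching 10%; inconclusive = mean and replicate majority disagree about reaching 10%; inactive = mean and most replicates under 10%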
# Calb FLC: affects C. albicans growth with fluconazole. C. albicans CaCi-2 + fluconazole, Alamar Blue growth, 48 h. growth inhibition, % (concentration not given with the values). 300,000 compounds, 0.57% hits;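 active = growth inhibition above about 58% in most replicates, limit read from the data, passing the limit was not always enough; inconclusive = exactly half the replicates above a set limit; inactive = most replicates below a set limit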;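 note: all wells also contain fluconazole at 8 µg/ml as a sub-toxic cotreatment; 0% = median of DMSO wells and 100% = median of geldanamycin control wells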
# Beta cell apopt: beta cell apoptosis inhibition. protection from apoptosis, % (no concentration beside the values). 300,000 compounds, 0.8% hits. AID 435005. INS-1E cytokine-induced death, ATP luminescence, 48 h; percent of positive-control rescue, neutral wells zero;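 active = Every replicate reaches about 75%, or at least half do and their mean reaches it too, limit read from the data; inconclusive = At least half of replicates reach the limit but their mean does not; inactive = Under half of replicates reach the limit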;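 note: 0% = cytokine-treated negative control wells and 100% = positive control rescue; higher means more ATP so stronger rescue from cytokine killing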
# CSC inhib: blocks cancer stem cells. cancer stem cell-like cells viability, luminescence. inhibition, % at 7.5 µM. 300,000 compounds, 1.1% hits. AID 2717; in the data active = inhibition above about 75%; inconclusive = no clear call, values can overlap the other calls; tested in HMLE shEcad cells
# Active calls of the source: *; ? = inconclusive; nt = not tested or not shown. This is a sample that favours compounds with a hit; in the whole collection about 3.1% have one here.
SMILES,T cruzi repl,PolyA inh,HIF act,Calb FLC,Beta cell apopt,CSC inhib
CN1CCC(N(C)CC(=O)Nc2ccc3c(c2)OC(F)(F)O3)CC1,44.4,-3.6,-0.4,0.6,-5.6,27.5
COc1ccccc1N1CCN(C(=O)CCCn2nc(C)c([N+](=O)[O-])c2C)CC1,7.8,11.4,0.0,15.3,2.6,3.7
C(=C\c1ccccc1)/C=N/Nc1nc(N2CCCCC2)nc(N2CCCCC2)n1,15.6,14.0,0.2,92.8*,-8.2,-0.1
CCN(CC)CCNC(=S)Nc1ccc2nc(N3CCCC3)cc(C)c2c1,53.6,-1.3,0.4,-4.0,3.4,26.2
CCC(CO)Oc1cc(NCc2ccc(Cl)cc2Cl)c2ncn(C(C)C)c2c1 (stereo unspecified),nt,nt,nt,nt,6.7,110.9*
CC(C)(C)c1ccc(-c2nc3n(c(=O)c2C#N)CCS3)cc1,1.7,-11.4,0.4,-11.7,-2.2,-10.5
CCCCC(=O)Nc1ccc(NC(=S)NC(=O)CC(C)C)cc1OC,3.8,-2.9,0.1,0.3,-3.8,-5.7
Cc1nc(C2CCC3C4CCC5=CC(=O)CC[C@]5(C)C4CC[C@]23C)cs1 (stereo partly specified),6.5,-6.5,-12.1,7.5,101.3*,86.2*
CCOC(=O)c1sc(NC(=O)c2cc3ccccc3o2)nc1C,-0.3,-14.9,2.5,0.7,-13.2,8.1
COC(=O)c1ccc(NC(=S)N(Cc2cccnc2)Cc2ccco2)cc1,72.6*,1.8,0.0,-4.9,-2.0,-19.5
COC(=O)c1ccc(NS(=O)(=O)c2cc(-c3cc(C)no3)ccc2OC)cc1,-18.5,-3.2,1.5,87.6*,16.9,61.5
CC(=O)N1c2ccc(S(=O)(=O)N3CCC(C(=O)N4CCN(c5ccc(Cl)cc5)CC4)CC3)cc2CC1C (stereo unspecified),6.2,-2.0,0.7,-23.7,37.8,2.4
COc1ccc(CCNc2c(C)c(C)nc3ncnn23)cc1,-84.2,10.6,0.8,0.9,100.5*,nt
COc1cc(Br)c(/C=C/c2ccc3cccc(O)c3n2)cc1OC,57.0*,9.0,0.0,-2.2,8.9,17.0
c1cn2c(NC3CCCC3)c(-c3ccc(N4CCOCC4)cc3)nc2cn1,3.1,-13.1,2.7,7.4,8.6,-9.5
O=C(c1nnsc1S(=O)c1ccc(Cl)cc1)N1CCOCC1 (stereo unspecified),62.5*,3.6,-1.8,-16.8,nt,nt
O=C1OCC/C1=C\OCCCO/C=C1\CCOC1=O,-8.2,18.2,-0.7,-1.3,-5.1,10.7
COc1ccc(-c2cc(=O)n(-c3nc4ccccc4[nH]3)[nH]2)cc1,-12.0,-23.5,1.1,3.2,34.6,104.4*
N#Cc1ccsc1NC(=O)C1CCN(C(=O)c2ccc(Cl)cc2)CC1,-6.9,14.2,-1.1,2.6,-0.2,-15.2
O=C(/C=C/Sc1ccccc1)c1ccc(Cl)cc1,43.2,-6.9,3.8,16.6,-4.9,102.2*
COc1ccc2cc3cc(C(=O)NCCN4CCc5ccccc5C4)oc3nc2c1,48.1,22.6,0.8,nt,1.1,0.0
CC(C)c1ccc(NC(=O)CSc2n[nH]c(=O)n2-c2cccnc2)cc1,-27.9,6.4,0.0,?,-1.7,1.0
CCOC(=O)/C(=N\Nc1ccc(Cl)cc1)c1csc(Nc2ccccc2)n1,64.6*,-10.1,-41.1,-20.0,15.5,-7.2
CCOC(=O)c1c(NC(=O)COC(=O)c2ccccc2NC)sc(C(=O)N(C)C)c1C,58.7*,-18.5,0.1,8.6,8.5,nt
O=C(CSc1n[nH]c(-c2ccccc2)n1)Nc1ccccc1O,-3.3,8.1,0.1,-0.6,-1.7,21.6
SMILES,T cruzi repl,PolyA inh,HIF act,Calb FLC,Beta cell apopt,CSC inhib
Oc1cccc2ccc(/C=C/c3ccccc3Br)nc12,43.8,-5.3,-3.1,?,38.8,97.2*
CCOc1cc(N2CCOCC2)c(OCC)cc1NC(=O)c1nc2nc(C)cc(C)n2n1,-18.4,24.0,0.1,100.8*,-3.8,-9.8
O=C(O)c1cccnc1Sc1ccccc1Cl,-2.3,-0.5,-0.2,1.7,nt,nt
COc1cc(/C=C2/SC(=NCc3ccccc3)N(Cc3ccccc3)C2=O)ccc1O,-10.6,4.4,-0.1,-4.4,-5.0,0.2
CCC(C)OC(=O)C[N+](C)(C)CCOC1CC2CCC1(C)C2(C)C (stereo unspecified),64.0*,5.9,-0.4,87.1*,18.7,30.2
O=C1NCCN1c1ncc([N+](=O)[O-])s1,nt,nt,nt,nt,5.0,-4.6
CC(=O)Nc1ccccc1OCC(=O)NC1CCCCC1C (stereo unspecified),nt,nt,nt,nt,-12.5,-5.0
CC(=O)c1c(C)c(C)c2n1CCn1c(C)ccc1-2,-0.8,-11.1,-1.1,0.0,2.2,0.9
CC(C)Oc1ccc(CN2CCCC(CO)(Cc3ccccc3)C2)cc1CO (stereo unspecified),16.8,-2.4,0.3,-5.2,-2.6,1.8
Cc1ccc(S(=O)(=O)NCCc2nnc(SCc3cccnc3)n2C)cc1,5.0,3.7,0.6,-10.0,-7.9,8.3
CSc1cccc(NC(=S)N(CCCN2CCCC2)Cc2cccn2Cc2ccc(Cl)cc2)c1,56.1*,-2.3,0.1,-5.8,3.1,33.5
Cc1ccc(-n2nc3c(N4CCC(C(=O)NCCc5ccccc5C)CC4)nnc(C)c3c2C)cc1,55.3*,37.0,-0.8,1.0,61.5,83.2*
CCCc1ccc(Oc2cn[nH]c2-c2ccc(O)cc2O)cc1,-0.2,nt,-0.7,67.8*,2.1,?
COc1ccccc1-n1c(=O)oc2ccc(Cl)cc2c1=O,nt,nt,nt,nt,104.3*,nt
CCN(CC)S(=O)(=O)c1ccc(NC(=O)Nc2cccc(C(F)(F)F)c2)cc1,76.2*,8.1,-0.4,-1.1,97.7*,83.0*
N=C1S/C(=C\c2ccco2)C(=O)N1c1nccs1,55.8*,5.1,2.6,-0.3,14.5,nt
O=C(O)CN1C(=O)/C(=C\c2cc([N+](=O)[O-])ccc2OCc2ccccc2Cl)SC1=S,3.3,-4.2,-1.3,18.2,10.3,1.9
COc1cccc(Cn2c(NCC(C)C)nc3c2c(=O)n(C)c(=O)n3C)c1,10.1,5.1,-0.5,1.7,-3.4,nt
CCCCCCN1Cc2ccccc2C1,-13.9,10.3,1.8,-2.9,-2.3,15.0
Cc1cc(Sc2nc(N)ncc2[N+](=O)[O-])ncn1,61.3*,0.3,0.7,105.1*,-13.5,15.3
COc1ccc(CN(C)CC(=O)Nc2ccc(N3CCOCC3)cc2)cc1OC,-8.3,-2.8,-0.7,-11.9,1.9,-1.9
O=C1CC(NS(=O)(=O)c2ccc([N+](=O)[O-])cc2)CN1c1cccc(F)c1 (stereo unspecified),64.8*,2.1,0.8,-13.3,nt,-19.5
